Laboratory results taken from ChEMBL document CHEMBL1671635, “Effect of protein binding on the pharmacological activity of highly bound antibiotics” (Antimicrob Agents Chemother, 2008).
In brackets after ≈: the same amount, converted by molar mass. Activity calls are given as the source filed them. No cut-off for these calls is given here.

Key:
Escherichia coli [1] = assay: Antimicrobial activity against Escherichia coli ATCC 25922; type: functional, organism-based
Procedure, shortened: (§1)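 Broth macrodilution, serial twofold dilutions, run per CLSI guidelines. Media were MHB (E. coli) or THB (S. pneumoniae), used with or without 40 g/liter BSA or HSA; supplemented broth was 0.2-μm filtered and adjusted to pH 7.4. Inoculum came from overnight 5% sheep blood agar colonies set to 0.5 McFarland in saline and diluted in broth to ~5 × 10⁵ CFU/ml. Six determinations; values reported as modes.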

Streptococcus pneumoniae [2] = assay: Antimicrobial activity against penicillin-sensitive Streptococcus pneumoniae ATCC 6303 assessed as growth rate constant; type: functional
Procedure, shortened: (§2)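 Constant-concentration time-kill curves, 6 h, in triplicate. […] Inoculum of ~5 × 10⁵ CFU/ml was grown 2 h before drug was added. Samples taken 0–6 h were counted by droplet plating after 20–24 h at 37°C. A two-compartment model (susceptible plus persister cells) was fitted simultaneously across conditions to obtain growth and maximal kill rate constants.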

Escherichia coli [3] = assay: Antimicrobial activity against Escherichia coli ATCC 25922 in presence of bovine serum albumin; type: functional, organism-based; procedure, shortened: as §1
Escherichia coli [4] = assay: Bactericidal activity against Escherichia coli ATCC 25922 at 8 times MIC after 6 hrs by time kill analysis in presence of 40 g/L bovine serum albumin
Escherichia coli [5] = assay: Antimicrobial activity against Escherichia coli ATCC 25922 assessed as growth rate constant; type: functional; procedure, shortened: as §2
Streptococcus pneumoniae [6] = assay: Antimicrobial activity against penicillin-sensitive Streptococcus pneumoniae ATCC 6303 by serial dilution twofold broth microdilution method; type: functional; details: in the assay text read “macrodilution” for “microdilution”; procedure, shortened: as §1
Streptococcus pneumoniae [7] = assay: Bactericidal activity against penicillin-sensitive Streptococcus pneumoniae ATCC 6303 at 8 times MIC after 24 hrs by time kill analysis in presence of 40 g/L human serum albumin; type: functional, organism-based
Escherichia coli [8] = assay: Antimicrobial activity against Escherichia coli ATCC 25922 assessed as maximum killing rate constant; type: functional; procedure, shortened: as §2
Escherichia coli [9] = assay: Antimicrobial activity against Escherichia coli ATCC 25922 by serial dilution twofold broth macrodilution method in presence of 40 g/L human serum albumin
Streptococcus pneumoniae [10] = assay: Bactericidal activity against penicillin-sensitive Streptococcus pneumoniae ATCC 6303 at 8 times MIC after 24 hrs by time kill analysis; type: functional, organism-based
Streptococcus pneumoniae [11] = assay: Antimicrobial activity against penicillin-sensitive Streptococcus pneumoniae ATCC 6303 by serial dilution twofold broth microdilution method in presence of 40 g/L bovine serum albumin; type: functional; details: in the assay text read “macrodilution” for “microdilution”; procedure, shortened: as §1
Streptococcus pneumoniae [12] = assay: Antimicrobial activity against penicillin-sensitive Streptococcus pneumoniae ATCC 6303 in presence of bovine serum albumin; type: functional, organism-based; procedure, shortened: as §1
Escherichia coli [13] = assay: Antimicrobial activity against Escherichia coli ATCC 25922 by serial dilution twofold broth microdilution method in presence of 40 g/L bovine serum albumin; type: functional; details: in the assay text read “macrodilution” for “microdilution”; procedure, shortened: as §1
Streptococcus pneumoniae [14] = assay: Antimicrobial activity against penicillin-sensitive Streptococcus pneumoniae ATCC 6303 by serial dilution twofold broth microdilution method in presence of 40 g/L human serum albumin; type: functional; details: in the assay text read “macrodilution” for “microdilution”; procedure, shortened: as §1
Escherichia coli [15] = assay: Antimicrobial activity against Escherichia coli ATCC 25922 by in presence of human serum albumin; type: functional, organism-based; procedure, shortened: as §1
Escherichia coli [16] = assay: Bactericidal activity against Escherichia coli ATCC 25922 at 8 times MIC after 24 hrs by time kill analysis in presence of 40 g/L human serum albumin; type: functional, organism-based
Streptococcus pneumoniae [17] = assay: Bactericidal activity against penicillin-sensitive Streptococcus pneumoniae ATCC 6303 at 8 times MIC after 6 hrs by time kill analysis in presence of 40 g/L bovine serum albumin
Streptococcus pneumoniae [18] = assay: Antimicrobial activity against penicillin-sensitive Streptococcus pneumoniae ATCC 6303 in presence of human serum albumin; type: functional, organism-based; procedure, shortened: as §1
Escherichia coli [19] = assay: Antimicrobial activity against Escherichia coli ATCC 25922 by serial dilution twofold broth microdilution method; type: functional; details: in the assay text read “macrodilution” for “microdilution”; procedure, shortened: as §1
Streptococcus pneumoniae [20] = assay: Antimicrobial activity against penicillin-sensitive Streptococcus pneumoniae ATCC 6303; type: functional, organism-based; procedure, shortened: as §1
Streptococcus pneumoniae [21] = assay: Antimicrobial activity against penicillin-sensitive Streptococcus pneumoniae ATCC 6303 assessed as maximum killing rate constant; type: functional; procedure, shortened: as §2
Escherichia coli [22] = assay: Bactericidal activity against Escherichia coli ATCC 25922 at 8 times MIC after 24 hrs by time kill analysis; type: functional, organism-based
[23] = Plasma protein binding in healthy human 1t […], iv administered as single dose by LC-MS-MS method; type: ADME, organism-based; details: read-out: PPB (converted)
Albumin [24] = target: Albumin (Homo sapiens, UniProt P02768); assay: Binding affinity to human serum albumin in THB medium containing 40 g/L HSA; type: ADME; details: human serum albumin (40 g/L) in THB medium, read-out: PB (converted)
Procedure, shortened: (§3)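 In vitro microdialysis at 20, 40, 80, 160 and 320 μg/ml drug, in triplicate, at 37°C. Matrices were THB with 40 g/liter BSA or HSA, pooled adult bovine serum, or untreated pooled human plasma. Probes were perfused with lactated Ringer at 2.0 μl/min, with recovery set in Ringer alone. Samples were taken over a 30-min period and assayed by HPLC-UV. Binding = 1 − dialysate/(recovery × total).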

Albumin [25] = target: T1, Albumin (Bos taurus, UniProt P02769); assay: Binding affinity to bovine serum albumin in THB medium containing 40 g/L BSA; type: ADME; details: cattle, bovine serum albumin (40 g/L) in THB medium; read-out: PB (converted); procedure, shortened: as §3
Albumin [26] = target: T1, Albumin; assay: Binding affinity to pooled adult bovine serum albumin; type: ADME; details: cattle, read-out: PB (converted); procedure, shortened: as §3
Plasma [27] = assay: Protein binding in pooled human plasma by microdialysis; type: ADME, cell-free; procedure, shortened: as §3
Plasma [28] = assay: Plasma protein binding in human at 400 ug/ml; type: ADME, cell-free
[29] = Plasma protein binding in human at < 100 ug/ml; type: ADME, cell-free; details: read-out: PPB (converted)

T1 sequence (P02769 whole entry): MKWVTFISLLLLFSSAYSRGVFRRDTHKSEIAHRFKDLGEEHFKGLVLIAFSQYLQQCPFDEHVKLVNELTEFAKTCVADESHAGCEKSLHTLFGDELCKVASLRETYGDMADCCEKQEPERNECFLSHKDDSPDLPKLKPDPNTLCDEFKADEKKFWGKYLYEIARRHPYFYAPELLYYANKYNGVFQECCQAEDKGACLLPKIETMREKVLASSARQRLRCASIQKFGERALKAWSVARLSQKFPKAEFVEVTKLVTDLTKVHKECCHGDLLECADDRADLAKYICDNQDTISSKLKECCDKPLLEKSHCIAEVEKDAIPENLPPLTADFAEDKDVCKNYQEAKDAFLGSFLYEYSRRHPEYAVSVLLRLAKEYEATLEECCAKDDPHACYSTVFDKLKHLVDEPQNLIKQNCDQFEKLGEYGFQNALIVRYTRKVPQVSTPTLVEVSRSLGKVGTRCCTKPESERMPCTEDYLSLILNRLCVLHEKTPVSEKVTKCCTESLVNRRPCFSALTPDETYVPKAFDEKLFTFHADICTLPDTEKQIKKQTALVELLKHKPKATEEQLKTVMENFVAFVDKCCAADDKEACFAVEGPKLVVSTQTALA
Sequence of Albumin (Homo sapiens, UniProt P02768) (P02768 whole entry, the tested form may be a part): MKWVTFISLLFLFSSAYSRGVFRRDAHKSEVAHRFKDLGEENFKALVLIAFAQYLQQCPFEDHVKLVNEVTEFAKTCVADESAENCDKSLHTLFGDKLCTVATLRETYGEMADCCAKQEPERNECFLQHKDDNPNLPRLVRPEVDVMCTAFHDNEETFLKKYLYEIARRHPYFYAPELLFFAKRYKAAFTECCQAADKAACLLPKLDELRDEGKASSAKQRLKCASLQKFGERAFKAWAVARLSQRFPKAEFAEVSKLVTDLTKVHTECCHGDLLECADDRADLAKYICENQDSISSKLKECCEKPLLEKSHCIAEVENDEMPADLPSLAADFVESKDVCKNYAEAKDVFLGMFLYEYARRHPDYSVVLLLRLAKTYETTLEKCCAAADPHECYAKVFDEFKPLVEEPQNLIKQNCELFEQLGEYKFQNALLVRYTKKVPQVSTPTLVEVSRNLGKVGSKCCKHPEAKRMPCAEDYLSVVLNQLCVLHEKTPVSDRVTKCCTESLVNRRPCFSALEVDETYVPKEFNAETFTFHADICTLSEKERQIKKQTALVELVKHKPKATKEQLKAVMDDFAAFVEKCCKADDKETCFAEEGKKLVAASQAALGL

SMILES | EC50 (Escherichia coli [1]) [µg/mL] | Ks (Streptococcus pneumoniae [2]) [h⁻¹] | EC50 (Escherichia coli [3]) [µg/mL] | Ks (Escherichia coli [5]) [h⁻¹] | MIC (Streptococcus pneumoniae [6]) [µg/mL] | Kkmax (Escherichia coli [8]) [h⁻¹] | MIC (Escherichia coli [9]) [µg/mL] | Activity (Streptococcus pneumoniae [10]) | MIC (Streptococcus pneumoniae [11]) [µg/mL] | EC50 (Streptococcus pneumoniae [12]) [µg/mL] | MIC (Escherichia coli [13]) [µg/mL] | MIC (Streptococcus pneumoniae [14]) [µg/mL] | EC50 (Escherichia coli [15]) [µg/mL] | EC50 (Streptococcus pneumoniae [18]) [µg/mL] | MIC (Escherichia coli [19]) [µg/mL] | EC50 (Streptococcus pneumoniae [20]) [µg/mL] | Kkmax (Streptococcus pneumoniae [21]) [h⁻¹] | Activity (Escherichia coli [22]) | fraction unbound [23] | fraction unbound (Albumin [24]) | also measured
CO/N=C(\C(=O)N[C@@H]1C(=O)N2C(C(=O)O)=C(CSc3nc(=O)c(O)nn3C)CS[C@H]12)c1csc(N)n1 [CEFTRIAXONE] | 0.027 (≈ 0.0487 µM) | 1.56 | 0.057 | 2.4 | 0.01 (≈ 0.018 µM) | 6.34 | 2 | Active | 0.02 | 0.015 | 0.064 | 0.16 | 1.1 | 0.084 | 0.064 (≈ 0.115 µM) | 0.004 (≈ 0.00721 µM) | 3.59 | Active | – | – | Activity (Escherichia coli [4]): inactive; Activity (Streptococcus pneumoniae [7]): inactive; Activity (Escherichia coli [16]): inactive; Activity (Streptococcus pneumoniae [17]): inactive
C[C@@H](O)[C@H]1C(=O)N2C(C(=O)O)=C(S[C@@H]3CN[C@H](C(=O)Nc4cccc(C(=O)O)c4)C3)[C@H](C)[C@H]12 [ERTAPENEM] | 0.01 (≈ 0.021 µM) | 2.28 | 0.02 | 2.76 | 0.025 (≈ 0.0526 µM) | 6.02 | 0.03 | Active | 0.025 | 0.01 | 0.015 | 0.025 | 0.014 | 0.019 | 0.015 (≈ 0.0315 µM) | 0.01 (≈ 0.021 µM) | 3.28 | Active | 0.16 | 0.822 | fraction unbound (Albumin [25]): 0.876; fraction unbound (Albumin [26]): 0.617; PPB (Plasma [27]): 73.8%
CO/N=C(\C(=O)N[C@@H]1C(=O)N2C(C(=O)O)=C(CSc3nc(=O)c(=O)[nH]n3C)CS[C@H]12)c1csc(N)n1 [CEFTRIAXONE] | – | – | – | – | – | – | – | – | – | – | – | – | – | – | – | – | – | – | 0.17 | 0.431 | PPB (Plasma [28]): 60%; fraction unbound (Albumin [25]): 0.798; fraction unbound (Albumin [26]): 0.693; PPB (Plasma [27]): 76.8%; fraction unbound [29]: 0.1
